Sampled rows, rich in hits. Any-hit rate of the full collection: about 2.9%.
CHO-K1 Ca ag – nonselective activator or artifact in parental CHO-K1 cells; activation, % at 3 µM; 360,000 tested, 0.48% active; Fluo-8 calcium fluorescence; scaled to maximal ATP response, vehicle zero; in the data active = activation above about 15%;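 note: untransfected CHO-K1 host cells lacking M1 receptor as counterscreen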
OX1R antag-1 – human HCRTR1 antagonism; O43613; CHO/OX1R cells, Fluo-8 calcium fluorescence, orexin A; inhibition, % at 5 µM; 330,000 tested, 0.43% active;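 active = inhibition above its plate's threshold, mean inhibition of all tested compounds on the plate plus 3 SD, cut at about 37% in these data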;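 note: 0% = orexin A challenge wells and 100% = SB-334867-A antagonist wells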
Target sequence (O43613 whole entry, looked up): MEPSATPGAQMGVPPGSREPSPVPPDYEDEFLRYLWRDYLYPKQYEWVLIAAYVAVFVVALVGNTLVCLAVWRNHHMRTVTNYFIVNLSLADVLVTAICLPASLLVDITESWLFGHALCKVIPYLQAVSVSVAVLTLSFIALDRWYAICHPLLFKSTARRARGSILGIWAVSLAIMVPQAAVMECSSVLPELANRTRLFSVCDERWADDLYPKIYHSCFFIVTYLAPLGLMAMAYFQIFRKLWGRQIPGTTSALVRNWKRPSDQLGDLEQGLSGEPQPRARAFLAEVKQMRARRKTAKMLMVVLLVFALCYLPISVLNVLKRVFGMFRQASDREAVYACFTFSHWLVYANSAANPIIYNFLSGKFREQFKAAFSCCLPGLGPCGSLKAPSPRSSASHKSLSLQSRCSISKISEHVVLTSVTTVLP
CHO parental Ca – counter-screen: ATP calcium response change in parental CHO cells | parental CHO-K1, ATP-induced calcium, Fluo-8 fluorescence | AID 463079 | inhibition, % at 5.6 µM | 330,000 tested, 0.63% active;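 active = inhibition above that plate's mean sample inhibition plus 3 SD, cut at about 26% in these data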;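 note: 0% = ATP-challenged DMSO wells and 100% = DMSO wells without ATP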
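Material – parental CHO cells · Reagent – ATP stimulus · Compound – single nominal dose of 5.6 µM per compound · Detection – Fluo-8 fluorescence · Read-out basis – percent inhibition of calcium signal · Controls – ATP-challenged DMSO wells low, unchallenged DMSO wells high · Repeats – no replicates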
M1 PAM parental – M1 PAM counterscreen hit in parental CHO-K1 cells; 360,000 tested, 0.02% active; activation, % at 3 µM; AID 602247; ATP EC20, Fluo-8 calcium fluorescence; 0% at ATP EC20, 100% at ATP max;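 active = activation above the run cutoff, the mean activation of all test compounds plus 3 SD, cut at about 40% in these data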;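 note: peak over basal fluorescence ratio in a 140 s read after ATP addition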
OX1R antag-2 – OX1R (human) antagonism; O43613; OX1R-expressing cells, FRET antagonist read-out; inhibition, % at 6.6 µM; AID 485270; 330,000 tested, 1.8% active; in the data active = inhibition mostly above about 38%, no sharp cut-off; inactive = mostly below about 40%;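 note: 0% = agonist challenge alone and 100% = reference antagonist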
CHO-K1 Ca antag – M1 antagonist counterscreen hit in parental CHO-K1 cells; ATP-induced calcium, Fluo-8 fluorescence; inhibition, % at 3 µM; 360,000 tested, 0.6% active;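 active = inhibition above a per-plate cutoff, the plate's mean sample inhibition plus 3 SD, cut at about 24% in these data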;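 note: 0% = DMSO plus EC80 ATP and 100% = DMSO alone without ATP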
* hit, by the source's call; nt = not tested or not shown.

SMILES | CHO-K1 Ca ag | OX1R antag-1 | CHO parental Ca | M1 PAM parental | OX1R antag-2 | CHO-K1 Ca antag
O=C(c1ccc([N+](=O)[O-])o1)N1CCc2ccccc21 | 0 | -16 | -11 | -13 | 42* | 6
COc1ccccc1N(CC(=O)NCCSc1ccccn1)S(=O)(=O)c1ccccc1 | 9 | -15 | -27 | 10 | 51* | 0
O=C(NCc1cc2ccccc2[nH]1)C1CCC(=O)N(CC2CCCCC2)C1 (centres undefined) | 8 | nt | nt | 19 | nt | -6
CN(C)CC[n+]1ccc(C(=O)c2ccccc2)cc1 | 0 | -11 | -3 | -17 | 52* | -2
COc1ccccc1C(=O)NCCNc1nc2cc(C)cc(C)c2cc1C#N | 0 | -11 | -31 | 12 | 41 | 0
O=C(CSc1cc(Cl)ccc1Cl)NCC(=O)Nc1ccc(F)c(F)c1F | 15* | -27 | -10 | 9 | 4 | 6
CCC(CC)c1nn2c(N)c(/C=C3\C=Nc4ccccc43)c(=O)nc2s1 | 1 | -21 | -15 | 15 | 45 | -7
Nc1c(C(=O)O)sc2nc3c(cc12)CCCC3 | 16* | -24 | 4 | 7 | 8 | 5
CCCN1C(=O)CC(=O)N=C1SCC(=O)Nc1ccccc1F | 18* | -12 | -10 | 0 | 0 | -13
CC(=O)c1cccc(OCc2cc(C(=O)N3C[C@@H](C)O[C@@H](C)C3)no2)c1 | 1 | -12 | -15 | 9 | 3 | 59*
O=C1c2ccccc2C(=O)c2c1cccc2N1CCCC1 | -1 | -17 | -15 | -4 | 27 | 4
COc1ccc(C)cc1NC(=O)NNC(=O)C(C)Oc1ccc(F)cc1Cl (centres undefined) | 1 | -29 | -12 | 3 | 21 | -1
O=C(Nc1ccc2ccccc2n1)c1ccccc1Cl | 1 | -19 | -11 | 1 | 22 | -10
CC(CC(=O)Nc1ccc(Cl)c([N+](=O)[O-])c1)c1ccccc1 (centres undefined) | 3 | 66* | 60* | -7 | 91* | 17
CC(C)[C@H](NC(=O)N1c2ccccc2NC(=O)[C@@H]1C(C)C)C(=O)N[C@@H](Cc1c[nH]c2ccccc12)C(=O)O | 0 | 7 | -10 | 9 | 6 | -3
O=C(O)CCC(=O)N1CCc2cc(S(=O)(=O)NCCc3ccc(Cl)cc3)ccc21 | 2 | -19 | -12 | 12 | 10 | -15
O=C(Nc1cccn(Cc2c(Cl)cccc2Cl)c1=O)c1c(Cl)cccc1Cl | 0 | 8 | 3 | -9 | 56* | 22
O=C(Nc1ccccc1)c1cc(C2CCCCN2C(=O)c2cccs2)on1 (centres undefined) | 0 | nt | nt | -6 | nt | 17
CCN(CC)S(=O)(=O)c1cccc(C(=O)N/N=C/c2ccc([N+](=O)[O-])o2)c1 | 1 | -16 | -5 | 17 | 73* | -6
CCN(Cc1ccccc1)C(=O)COc1cc(=O)n(CC)c2ccccc12 | 3 | -11 | -12 | 12 | 58* | -3
COc1ccc(C)c2sc(N(CCCN(C)C)C(=O)c3ccc(S(=O)(=O)N4CCc5ccccc5C4)cc3)nc12 | 19* | -4 | 7 | 8 | 4 | 10
CCC(C)(C)NC(=O)c1cc(C(=O)OC)cc([N+](=O)[O-])c1 | 0 | -2 | -14 | 18 | 30 | -9
CCOc1ccc(S(=O)(=O)Nc2cccc(C(=O)N3CC(C)OC(C)C3)c2)cc1 (centres undefined) | 0 | -15 | -14 | -33 | 4 | 23
COc1ccc(CC(=O)Nc2ccc(S(=O)(=O)N3CCC(C)CC3)cc2)c(OC)c1 | 3 | -23 | -15 | 3 | -4 | -13
Nc1ncnc2c1ncn2[C@@H]1O[C@H](COP(=O)(O)O)[C@@H](O)[C@H]1O | 0 | -7 | -7 | 26 | 16 | -10
SMILES | CHO-K1 Ca ag | OX1R antag-1 | CHO parental Ca | M1 PAM parental | OX1R antag-2 | CHO-K1 Ca antag
Cc1ccc(NC(=O)C2CCCN(S(=O)(=O)c3cccc4cccnc34)C2)cc1 (centres undefined) | 3 | -39 | -30 | -3 | 23 | -11
CC(=O)NCc1ccc(S(=O)(=O)N2CCN(S(=O)(=O)c3ccc4ccccc4c3)CC2)cc1 | 0 | nt | nt | -4 | nt | -9
O=C(COc1ccc2cc(Br)ccc2c1Br)N1CCOCC1 | 2 | nt | nt | 2 | nt | 2
N#CC1=C(N)OC2=C(CC/C2=C\c2ccccc2)C1c1ccccc1 (centres undefined) | 21* | 15 | 9 | 2 | 26 | 26*
COc1cc(-c2nc(C(=O)NCC3CCCO3)cc3c2[nH]c2ccccc23)cc(OC)c1OC (centres undefined) | 4 | -12 | 7 | -15 | 34 | 5
CCNc1nc(NC(C)C)nc(NS(=O)(=O)c2ccc(N)cc2)n1 | 0 | -18 | -6 | -5 | 10 | 27*
N#C/C(=C/c1ccc(-c2ccc(S(N)(=O)=O)cc2)o1)c1nc2ccccc2s1 | 30* | 80* | 64* | -6 | 20 | 41*
O=C(Nc1ccccc1)Nc1ccc(Cl)c([N+](=O)[O-])c1 | 17* | 5 | 10 | 2 | 33 | 19
CCOP(=O)(OCC)C(C)(C)NC(=O)c1cc([N+](=O)[O-])cc([N+](=O)[O-])c1 | 0 | 8 | -3 | -3 | 59* | 2
COc1ccc(NC2=CC(c3cccc(OC)c3)N(c3ccc(OC)cc3)C2=O)cc1 (centres undefined) | 9 | -11 | -11 | 11 | -1 | 37*
CC1C(=O)CC2C3(C)CCC2(C(C)C(=O)O)C(=O)C13 (centres undefined) | 0 | nt | nt | 2 | nt | 0
Cc1cccc(N(CC(O)CON=C2c3ccccc3-c3ccccc32)S(C)(=O)=O)c1 (centres undefined) | 6 | 12 | -9 | 20 | 63* | -16
CCOc1ccc2c(c1)c1nc3ccccc3nc1n2C | -1 | nt | nt | -6 | nt | -6
Cc1[nH]c2ccccc2c1/C=N/NC(=O)c1cc(C(C)C)[nH]n1 | 1 | 1 | -8 | 18 | 44* | -8
O=Nc1c(O)n(Cc2cccc(Cl)c2)c2ccccc12 | 0 | 6 | 61* | -8 | 19 | 5
COCCN1CCC(CNCc2cn(-c3cc(C)ccc3C)nc2-c2ccccc2)C1 (centres undefined) | 0 | -26 | -17 | -2 | 2 | 26*
COc1ccc(C2CCCN2C(=O)Nc2cccc(C(C)=O)c2)cc1OC (centres undefined) | 0 | -9 | -4 | -6 | -7 | 26*
NS(=O)(=O)c1ccc(NC(=S)Nc2ccc(S(=O)(=O)Nc3nccs3)cc2)cc1 | 1 | nt | nt | 17 | nt | -10
NC(=O)c1ccsc1NC(=O)COC(=O)CNC(=O)c1cccc([N+](=O)[O-])c1 | 7 | 20 | -13 | 11 | 9 | -10
CCOc1ccc(NC(=O)CN2C(=O)NC(C)(c3ccc(OC(F)F)cc3)C2=O)cc1 (centres undefined) | 19* | 32 | 21 | -3 | -9 | 9
CC(C)CCN1CCN(Cc2cc3ccccc3[nH]2)CC1CCO (centres undefined) | 16* | -12 | -6 | 11 | -7 | 12
